{"source": "ChEMBL document CHEMBL3244427", "about": "“Nonsteroidal antiinflammatory agents. 2. Derivatives/analogues of dibenz[b,e]oxepin-3-acetic acid” (J Med Chem, 1978)", "key": {"Rattus norvegicus": {"test_system": "Rattus norvegicus", "test": "Antiinflammatory activity in po dosed Donryu rat assessed as inhibition of carrageenan-induced paw edema", "type": "functional", "conditions": "read-out: ID50 (the source's name)", "how_it_was_run": "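Male Donryu rats weighing 130–160 g. Carrageenan was used to induce paw edema. ID50 was read from a regression line fitted by least squares, with 95% fiducial limits calculated by Filler's equation.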"}, "[1]": {"test": "Therapeutic index, ratio of UD50 for ulcerogenicity in po dosed Donryu rat assessed as gastric lesion to ID50 for antiinflammatory activity in po dosed Donryu rat assessed as inhibition of carrageenan-induced paw edema", "type": "organism-based, Stomach", "conditions": "in vivo, read-out: TI"}, "[2]": {"test": "Ulcerogenicity in po dosed Donryu rat assessed as gastric lesion", "type": "toxicity, organism-based, Stomach", "conditions": "in vivo, read-out: UD50 (the source's name)", "how_it_was_run": "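Male Donryu rats weighing 130–160 g. Gastric lesions were induced and then examined.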"}, "[3]": {"test": "Toxicity in po dosed Donryu rat assessed as mortality", "type": "organism-based", "conditions": "in vivo", "how_it_was_run": "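Acute toxicity was tested in male Donryu rats weighing 130–160 g, with mortality as the end point.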"}, "[4]": {"test": "Therapeutic index, ratio of LD50 for po dosed Donryu rat assessed as mortality to ID50 for antiinflammatory activity in po dosed Donryu rat assessed as inhibition of carrageenan-induced paw edema", "type": "organism-based", "conditions": "in vivo, read-out: TI"}}, "data": [{"compound": "O=C(O)Cc1ccc2c(c1)C(=O)c1sccc1CO2", "values": [{"measurement": "ED50", "setting": "Rattus norvegicus", "result": 75.1, "unit": "µmol/kg"}]}, {"compound": "O=C(O)Cc1ccc2c(c1)SCc1sccc1C2=O", "values": [{"measurement": "ED50", "setting": "Rattus norvegicus", "result": 40, "unit": "µmol/kg"}]}, {"compound": "CC(CO)c1ccc2c(c1)C(=O)c1ccccc1CO2", "note": "(stereo unspecified)", "values": [{"measurement": "ED50", "setting": "Rattus norvegicus", "result": 28.3, "unit": "µmol/kg"}]}, {"compound": "CC(CO)c1ccc2c(c1)OCc1ccccc1C2=O", "note": "(stereo unspecified)", "values": [{"measurement": "ED50", "setting": "Rattus norvegicus", "result": 6, "unit": "µmol/kg"}]}, {"compound": "O=C(O)c1ccc2c(c1)C(=O)c1ccccc1CO2", "values": [{"measurement": "ED50", "setting": "Rattus norvegicus", "result": "> 70.8", "unit": "µmol/kg"}]}, {"compound": "O=C(O)c1ccc2c(c1)OCc1ccccc1C2=O", "values": [{"measurement": "ED50", "setting": "Rattus norvegicus", "result": "> 70.8", "unit": "µmol/kg"}]}, {"compound": "O=C1c2ccccc2COc2ccc(-c3nnn[nH]3)cc21", "values": [{"measurement": "ED50", "setting": "Rattus norvegicus", "result": "> 64.7", "unit": "µmol/kg"}]}, {"compound": "O=C1c2ccccc2COc2cc(-c3nnn[nH]3)ccc21", "values": [{"measurement": "ED50", "setting": "Rattus norvegicus", "result": "> 64.7", "unit": "µmol/kg"}]}, {"compound": "O=C1c2ccccc2COc2ccc(Cc3nnn[nH]3)cc21", "values": [{"measurement": "ED50", "setting": "Rattus norvegicus", "result": "> 61.6", "unit": "µmol/kg"}]}, {"compound": "O=C1c2ccccc2COc2cc(Cc3nnn[nH]3)ccc21", "values": [{"measurement": "ED50", "setting": "Rattus norvegicus", "result": "> 61.6", "unit": "µmol/kg"}]}, {"compound": "CC(=O)/C=C/c1ccc2c(c1)C(=O)c1ccccc1CO2", "values": [{"measurement": "ED50", "setting": "Rattus norvegicus", "result": "> 162", "unit": "µmol/kg"}]}, {"compound": "CC(=O)/C=C/c1ccc2c(c1)OCc1ccccc1C2=O", "values": [{"measurement": "ED50", "setting": "Rattus norvegicus", "result": "> 162", "unit": "µmol/kg"}]}, {"compound": "COc1ccc(C(=O)/C=C/c2ccc3c(c2)C(=O)c2ccccc2CO3)cc1", "values": [{"measurement": "ED50", "setting": "Rattus norvegicus", "result": "> 122", "unit": "µmol/kg"}]}, {"compound": "CC(=O)CCc1ccc2c(c1)OCc1ccccc1C2=O", "values": [{"measurement": "ED50", "setting": "Rattus norvegicus", "result": 96.7, "unit": "µmol/kg"}]}, {"compound": "CCN(CC)CCOC(=O)Cc1ccc2c(c1)C(=O)c1ccccc1CO2", "values": [{"measurement": "ED50", "setting": "Rattus norvegicus", "result": 133, "unit": "µmol/kg"}]}, {"compound": "O=C(Cc1ccc2c(c1)OCc1ccccc1C2=O)Oc1ccc(C(=O)O)cc1", "values": [{"measurement": "ED50", "setting": "Rattus norvegicus", "result": 91.6, "unit": "µmol/kg"}]}, {"compound": "CC1(C)OCC(COC(=O)Cc2ccc3c(c2)OCc2ccccc2C3=O)O1", "note": "(stereo unspecified)", "values": [{"measurement": "selectivity ratio", "setting": "[1]", "result": 5.6}, {"measurement": "ED50", "setting": "Rattus norvegicus", "result": 100, "unit": "µmol/kg"}, {"measurement": "TD50", "setting": "[2]", "result": 559, "unit": "µmol/kg"}, {"measurement": "LD50", "setting": "[3]", "result": 241, "unit": "µmol/kg"}, {"measurement": "selectivity ratio", "setting": "[4]", "result": 2.4}]}, {"compound": "O=C(Cc1ccc2c(c1)OCc1ccccc1C2=O)OCC(O)CO", "note": "(stereo unspecified)", "values": [{"measurement": "selectivity ratio", "setting": "[1]", "result": 8.1}, {"measurement": "ED50", "setting": "Rattus norvegicus", "result": 31, "unit": "µmol/kg"}, {"measurement": "TD50", "setting": "[2]", "result": 252, "unit": "µmol/kg"}, {"measurement": "LD50", "setting": "[3]", "result": 278, "unit": "µmol/kg"}, {"measurement": "selectivity ratio", "setting": "[4]", "result": 9}]}, {"compound": "NC(=O)Cc1ccc2c(c1)C(=O)c1ccccc1CO2", "values": [{"measurement": "ED50", "setting": "Rattus norvegicus", "result": "> 67.4", "unit": "µmol/kg"}]}, {"compound": "CCOC(=O)CNC(=O)Cc1ccc2c(c1)OCc1ccccc1C2=O", "values": [{"measurement": "ED50", "setting": "Rattus norvegicus", "result": "> 50.9", "unit": "µmol/kg"}]}, {"compound": "O=C(O)Cc1ccc2c(c1)COc1ccccc1C2=O", "values": [{"measurement": "ED50", "setting": "Rattus norvegicus", "result": 131, "unit": "µmol/kg"}]}, {"compound": "CC(C(=O)O)c1ccc2c(c1)OCc1ccccc1C2=O", "note": "(stereo unspecified)", "values": [{"measurement": "ED50", "setting": "Rattus norvegicus", "result": 2.7, "unit": "µmol/kg"}]}, {"compound": "O=C(O)Cc1ccc2c(c1)C(O)c1ccccc1CO2", "note": "(stereo unspecified)", "values": [{"measurement": "ED50", "setting": "Rattus norvegicus", "result": "> 66.6", "unit": "µmol/kg"}]}, {"compound": "O=C(O)Cc1ccc2c(c1)Cc1ccccc1CO2", "values": [{"measurement": "ED50", "setting": "Rattus norvegicus", "result": 99.1, "unit": "µmol/kg"}]}, {"compound": "O=C(O)Cc1ccc2c(c1)Cc1ccc(Cl)cc1CO2", "values": [{"measurement": "ED50", "setting": "Rattus norvegicus", "result": "> 62.3", "unit": "µmol/kg"}]}, {"compound": "O=C(O)Cc1ccc2c(c1)OCc1ccccc1C2O", "note": "(stereo unspecified)", "values": [{"measurement": "ED50", "setting": "Rattus norvegicus", "result": "> 66.6", "unit": "µmol/kg"}]}, {"compound": "O=C(O)Cc1ccc2c(c1)OCc1ccccc1C2", "values": [{"measurement": "ED50", "setting": "Rattus norvegicus", "result": 35, "unit": "µmol/kg"}]}, {"compound": "CC(C(=O)O)c1ccc2c(c1)OCc1ccccc1C2", "note": "(stereo unspecified)", "values": [{"measurement": "ED50", "setting": "Rattus norvegicus", "result": 12.7, "unit": "µmol/kg"}]}, {"compound": "O=C(O)Cc1ccc2c(c1)OCc1ccsc1C2=O", "values": [{"measurement": "ED50", "setting": "Rattus norvegicus", "result": 61.3, "unit": "µmol/kg"}]}, {"compound": "CC(C(=O)O)c1ccc2c(c1)OCc1ccsc1C2=O", "note": "(stereo unspecified)", "values": [{"measurement": "ED50", "setting": "Rattus norvegicus", "result": 43.7, "unit": "µmol/kg"}]}, {"compound": "O=C(O)Cc1ccc2c(c1)SCc1ccsc1C2=O", "values": [{"measurement": "ED50", "setting": "Rattus norvegicus", "result": "> 62", "unit": "µmol/kg"}]}, {"compound": "O=C(O)Cc1ccc2c(c1)C(=O)c1sccc1CS2", "values": [{"measurement": "ED50", "setting": "Rattus norvegicus", "result": "> 62", "unit": "µmol/kg"}]}, {"compound": "O=C(O)Cc1ccc2c(c1)C(=O)c1ccccc1CO2", "note": "[ISOXEPAC]", "values": [{"measurement": "ED50", "setting": "Rattus norvegicus", "result": 50, "unit": "µmol/kg"}]}, {"compound": "O=C(O)Cc1ccc2c(c1)OCc1ccccc1C2=O", "note": "[OXEPINAC]", "values": [{"measurement": "selectivity ratio", "setting": "[1]", "result": 21.6}, {"measurement": "ED50", "setting": "Rattus norvegicus", "result": 12.9, "unit": "µmol/kg"}, {"measurement": "TD50", "setting": "[2]", "result": 279, "unit": "µmol/kg"}, {"measurement": "LD50", "setting": "[3]", "result": 383, "unit": "µmol/kg"}, {"measurement": "selectivity ratio", "setting": "[4]", "result": 29.7}]}]}
